Measurements reported in ChEMBL document CHEMBL3774328, “Optimization by Molecular Fine Tuning of Dihydro-β-agarofuran Sesquiterpenoids as Reversers of P-Glycoprotein-Mediated Multidrug Resistance” (J Med Chem, 2016).

Tests used:
[1] = Intrinsic cytotoxicity against mouse NIH/3T3 cells transfected with human MDR1 by MTT assay; assay type: ADME, cell-based, NIH3T3
Outline: (§1)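 Intrinsic cytotoxicity was measured by MTT in parental NIH-3T3 and MDR1-G185 cells. CC50 came from a four-parameter logistic fit. The top tested concentration was 60 μM, limited by DMSO toxicity, and growth at 60 μM is given as % of untreated control. Mean ± SD of three independent experiments in duplicate.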

[2] = Intrinsic cytotoxicity against mouse NIH/3T3 cells by MTT assay; assay type: cell-based, NIH3T3; outline: as §1
[3] = target: T1, ATP-dependent translocase ABCB1 (Homo sapiens, UniProt P08183); assay: Inhibition of human MDR1 expressed in mouse NIH/3T3 cells assessed as reduction in daunomycin IC50 at 1 uM by MTT assay; assay type: cell-based; details: nih3t3, 1 µM
Outline: (§2)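 Parental NIH-3T3 and MDR1-G185 cells were grown in DMEM with 10% iFBS. They were exposed to increasing DNM or VLB (up to 500 ng/mL) with or without compound at fixed 1, 3 or 10 μM. Growth was read by MTT, and IC50 came from a four-parameter logistic fit. Mean ± SD of two independent experiments in triplicate.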

[4] = target: T1, ATP-dependent translocase ABCB1; assay: Inhibition of human MDR1 expressed in mouse NIH/3T3 cells assessed as reduction in daunomycin IC50 at 3 uM by MTT assay; assay type: cell-based; details: nih3t3, 3 µM
Outline: as §2, with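 “fit. Reversal index = IC50 without compound / IC50 with compound in MDR1 cells.” for “fit.”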

[5] = target: T1, ATP-dependent translocase ABCB1; assay: Inhibition of human MDR1 expressed in mouse NIH/3T3 cells assessed as reduction in daunomycin IC50 at 10 uM by MTT assay; assay type: cell-based; details: nih3t3, 10 µM
Outline: as §2, with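 “fit. Reversal index = IC50 without compound / IC50 with compound in MDR1 cells.” for “fit.”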

[6] = target: T1, ATP-dependent translocase ABCB1; assay: Inhibition of human MDR1 expressed in mouse NIH/3T3 cells assessed as reduction in vinblastine IC50 at 1 uM by MTT assay; assay type: cell-based; details: nih3t3, 1 µM
Outline: as §2, with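 “fit. Reversal index = IC50 without compound / IC50 with compound in MDR1 cells.” for “fit.”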

[7] = target: T1, ATP-dependent translocase ABCB1; assay: Inhibition of human MDR1 expressed in mouse NIH/3T3 cells assessed as reduction in vinblastine IC50 at 3 uM by MTT assay; assay type: cell-based; details: nih3t3, 3 µM
Outline: as §2, with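 “fit. Reversal index = IC50 without compound / IC50 with compound in MDR1 cells.” for “fit.”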

[8] = target: T1, ATP-dependent translocase ABCB1; assay: Inhibition of human MDR1 expressed in mouse NIH/3T3 cells assessed as reduction in vinblastine IC50 at 10 uM by MTT assay; assay type: cell-based; details: nih3t3, 10 µM
Outline: as §2, with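 “fit. Reversal index = IC50 without compound / IC50 with compound in MDR1 cells.” for “fit.”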

[9] = target: T1, ATP-dependent translocase ABCB1; assay: Inhibition of human MDR1 expressed in mouse NIH/3T3 cells assessed as inhibition of daunomycin efflux incubated for 30 mins by flow cytometry; assay type: cell-based, NIH3T3
Outline: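 Ki for DNM efflux. MDR1-G185 NIH-3T3 cells were incubated 30 min at 37 °C with DNM (2 μM) and varying compound concentrations, then read by flow cytometry. Fluorescence was converted to % P-gp inhibition, normalized to cells treated with 5 mM sodium orthovanadate (100%). Ki was fitted from I = (Imax × S)/(Ki + S). Mean ± SD of three independent experiments in triplicate.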

T1 sequence (P08183 whole entry): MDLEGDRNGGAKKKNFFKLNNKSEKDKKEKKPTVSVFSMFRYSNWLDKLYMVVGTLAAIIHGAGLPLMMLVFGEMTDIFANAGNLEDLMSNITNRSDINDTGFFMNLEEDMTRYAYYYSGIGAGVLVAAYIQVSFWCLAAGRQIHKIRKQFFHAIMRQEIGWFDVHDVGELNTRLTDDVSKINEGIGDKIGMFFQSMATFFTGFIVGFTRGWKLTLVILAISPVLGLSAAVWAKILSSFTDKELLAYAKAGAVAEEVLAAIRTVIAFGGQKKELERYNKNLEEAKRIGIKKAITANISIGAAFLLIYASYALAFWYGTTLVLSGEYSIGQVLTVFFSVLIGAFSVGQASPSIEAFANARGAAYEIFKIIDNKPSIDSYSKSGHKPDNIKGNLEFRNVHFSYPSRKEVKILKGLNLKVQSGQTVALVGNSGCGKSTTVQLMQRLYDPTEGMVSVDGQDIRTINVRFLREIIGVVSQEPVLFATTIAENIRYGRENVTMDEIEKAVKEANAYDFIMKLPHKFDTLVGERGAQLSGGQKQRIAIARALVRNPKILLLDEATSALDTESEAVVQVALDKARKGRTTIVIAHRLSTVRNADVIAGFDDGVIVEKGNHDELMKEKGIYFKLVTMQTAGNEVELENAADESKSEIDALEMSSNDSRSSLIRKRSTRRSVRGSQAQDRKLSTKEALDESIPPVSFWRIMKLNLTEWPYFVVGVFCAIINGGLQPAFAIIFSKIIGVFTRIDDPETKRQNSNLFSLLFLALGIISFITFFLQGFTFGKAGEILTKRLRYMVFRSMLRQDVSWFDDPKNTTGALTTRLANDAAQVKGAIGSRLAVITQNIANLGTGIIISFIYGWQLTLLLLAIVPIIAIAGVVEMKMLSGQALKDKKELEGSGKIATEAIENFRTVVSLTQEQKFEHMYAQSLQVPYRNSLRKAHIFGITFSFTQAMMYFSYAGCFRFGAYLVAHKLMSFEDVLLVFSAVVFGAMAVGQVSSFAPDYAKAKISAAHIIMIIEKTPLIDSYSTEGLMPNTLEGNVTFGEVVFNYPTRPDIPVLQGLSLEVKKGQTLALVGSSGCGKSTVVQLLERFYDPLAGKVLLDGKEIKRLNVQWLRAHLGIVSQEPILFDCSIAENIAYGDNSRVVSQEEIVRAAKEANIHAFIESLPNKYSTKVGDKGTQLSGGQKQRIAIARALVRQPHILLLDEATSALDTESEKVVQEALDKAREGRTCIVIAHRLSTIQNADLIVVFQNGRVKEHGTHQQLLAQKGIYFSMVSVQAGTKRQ

Structure (SMILES) | fold change (FC) [3] | fold change (FC) [4] | fold change (FC) [5] | fold change (FC) [6] | fold change (FC) [7] | fold change (FC) [8] | Ki [9] [µM] | CC50 [1] [µM] | CC50 [2] [µM]
COC(=O)CCC(=O)O[C@@H]1[C@H]2[C@H](OC(=O)/C=C/c3ccccc3)[C@H](OC(=O)c3ccccc3)[C@]3(C)[C@@H](OC(C)=O)CC[C@](C)(O)[C@@]13OC2(C)C | – | – | – | – | – | – | 0.23 | 17.6 | 36.4
CC(=O)O[C@H]1CC[C@](C)(O)[C@]23OC(C)(C)[C@H]([C@H](OC(=O)/C=C\c4ccccc4)[C@H](OC(=O)c4ccccc4)[C@]12C)[C@H]3OC(=O)c1ccccc1 | 4.1 | 14.5 | 14.7 | 15.5 | 30.1 | 59.5 | 0.25 | 25.9 | 27.2
CC(=O)O[C@H]1CC[C@](C)(O)[C@]23OC(C)(C)[C@H]([C@H](OC(=O)/C=C/c4ccccc4)[C@H](OC(=O)c4ccccc4)[C@]12C)[C@H]3OC(=O)C1CC1 | – | – | – | – | – | – | 0.24 | 11.2 | 50.3
CCOC(=O)CCC(=O)O[C@@H]1[C@H]2[C@H](OC(=O)/C=C/c3ccccc3)[C@H](OC(=O)c3ccccc3)[C@]3(C)[C@@H](OC(C)=O)CC[C@](C)(O)[C@@]13OC2(C)C | – | – | – | – | – | – | 0.26 | 15.3 | 58.9
CC(=O)O[C@H]1CC[C@](C)(O)[C@]23OC(C)(C)[C@H]([C@H](OC(=O)/C=C/c4ccccc4)[C@H](OC(=O)c4ccccc4)[C@]12C)[C@H]3OC(=O)CCC(=O)OC1CCCCC1O (stereo partly drawn) | 3.9 | 11 | 12.8 | 9.9 | 40.3 | 107.8 | 0.46 | 19.9 | 24.3
CC(=O)O[C@H]1CC[C@](C)(Cl)[C@]23OC(C)(C)[C@H]([C@H](OC(=O)/C=C/c4ccccc4)[C@H](OC(=O)c4ccccc4)[C@]12C)[C@H]3Cl | 5.2 | 12.9 | 14.8 | 11.6 | 33 | 113.9 | 1.34 | 31.4 | 43.7
CC(=O)O[C@H]1CC[C@](C)(O)[C@@]23OC(C)(C)[C@@H](C2=O)[C@H](OC(=O)/C=C/c2ccccc2)[C@H](OC(=O)c2ccccc2)[C@]13C | 5.2 | 10.4 | 15.9 | 11.6 | 29.4 | 106.3 | 0.63 | 34.8 | 18.9
CC(=O)O[C@H]1CC[C@](C)(OC(=O)CN2CCOCC2)[C@]23OC(C)(C)[C@H]([C@H](OC(=O)/C=C/c4ccccc4)[C@H](OC(=O)c4ccccc4)[C@]12C)[C@H]3OC(C)=O | 5.7 | 10.9 | 16.1 | 21.1 | 49.6 | 173.4 | 0.31 | 33.1 | 36.2

Further lines, with some results ahead:

fold change (FC) [3] | fold change (FC) [4] | fold change (FC) [5] | fold change (FC) [6] | fold change (FC) [7] | fold change (FC) [8] | Ki [9] [µM] | Structure (SMILES) | CC50 [1] [µM] | CC50 [2] [µM]
7 | 24 | 30.3 | 12.1 | 19.7 | 77 | – | CC(=O)O[C@H]1CC[C@](C)(O)[C@]23OC(C)(C)[C@H]([C@H](OC(=O)/C=C\c4ccccc4)[C@H](OC(=O)c4ccccc4)[C@]12C)[C@H]3OC(C)=O | 22.9 | 12
– | – | – | – | – | – | 0.32 | CCCC(=O)O[C@@H]1[C@H]2[C@H](OC(=O)/C=C/c3ccccc3)[C@H](OC(=O)c3ccccc3)[C@]3(C)[C@@H](OC(C)=O)CC[C@](C)(O)[C@@]13OC2(C)C | 18.3 | 44.9
– | – | – | – | – | – | 0.31 | CC(=O)O[C@H]1CC[C@](C)(O)[C@]23OC(C)(C)[C@H]([C@H](OC(=O)/C=C/c4ccccc4)[C@H](OC(=O)c4ccccc4)[C@]12C)[C@H]3OC(=O)CBr | 5.7 | 8.6
